# pEC50: −log10 of the molar value. Where two headings read alike, the source gives them in different places.
# Key:
# [1] = test system: TMPRSS2; settings: cited from earlier work
# [2] = in vivo
# [3] = test system: SARS‐CoV‐2 infection of a cell line derived from human airway epithelial cells (Calu‐3); settings: cited from earlier work
# [4] = Solubility / Biopharmaceutics Classification System class; type: physicochemical; settings: inferred from solubility and structure-suggested poor permeability
# [5] = cited from earlier work
# [6] = cited from earlier work; remark: listed apart in the source
# [7] = cited from earlier work; remark: listed apart in the source
# [8] = Phase I safety and tolerability assessment; type: in vivo, human; settings: for safety and tolerability: multiple administration, healthy adults
# Procedure, shortened: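 Healthy Japanese men took 600 mg orally four times daily on day 1 and days 3–9. Monitoring throughout covered symptoms, physical examination, and supine blood pressure and pulse. It also covered temperature, oxygen saturation, weight, hematology, biochemistry, coagulation and spot urinalysis. ECGs were 12-lead plus monitor, and adverse events were recorded.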
# [9] = test system: SARS‐Cov‐2 infection; settings: read-out: EC50 value of GBPA that inhibited SARS-CoV-2 infection; cited from earlier work
# [10] = type: in vivo, human; settings: for AUC(0-t) / Tmax / half-life / Cmax: male, human, plasma, 600 mg; for AUC(0-t) / Tmax / half-life: oral; for AUC(0-t): AUC4h; for Cmax: po, 600 mg camostat mesylate oral
# Procedure, shortened: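 Night doses were fasted. Cohort 1 took daytime doses after a meal, except a fasted day-1 morning dose. Cohort 2 dosed 30 min premeal on day 1, then 1 h premeal. Plasma GBPA was measured by LC-MS/MS and analysed noncompartmentally. Food ratios came from a mixed-effects model on ln Cmax and AUC24h.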
# [11] = Population PK; set-up: species or system human; settings: for Food effect against fasted on KA: covariate multiplier
# Procedure, shortened: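 Plasma GBPA came from 14 multiple-dose subjects (372 points) and 10 earlier single-dose fasted subjects (47 points). Modelling used NONMEM with FOCE and interaction. Doses were converted to GBPA equivalents by molecular-weight ratio. One- and two-compartment models with first-order absorption and linear elimination were tested, with additive, proportional or combined residual error. Between-subject variability and interoccasion variability were log-normal, and food condition was tested as a covariate.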
# [12] = Cohort 2, Day 1, 30 min before a meal
# [13] = Cohort 2, Day 3, 1 h before a meal
# [14] = Cohort 2, Day 9, 1 h before a meal
# [15] = Cohort 1, Day 1, Fasted, mean (SD)
# [16] = Cohort 1, Day 3, Fed, mean (SD)
# [17] = Cohort 1, Day 9, Fed, mean (SD)
# [18] = Cohort 2, Day 1, 30 min before a meal, mean (SD)
# [19] = Cohort 2, Day 3, 1 h before a meal, mean (SD)
# [20] = Cohort 2, Day 9, 1 h before a meal, mean (SD)
structure (smiles),measurement,setting,value
"CN(C)C(=O)COC(=O)Cc1ccc(OC(=O)c2ccc(NC(=N)N)cc2)cc1.CS(=O)(=O)O [camostat mesylate, dimethylcarbamoylmethyl 4‐(4‐guanidinobenzoyloxy)phenylacetate monomethanesulfonate]",TMPRSS2 inhibition,[1],inhibited
same,human equivalent dose converted from the dog NOAEL,[2],3333 mg
same,SARS-CoV-2 infection of Calu-3 cells,[3],prevented
same,Biopharmaceutics Classification System class,[4],class 3
same,presence in plasma after oral administration,[5],not detectable
same,half-life in human plasma,[6],≤ 1 min
same,solubility,[7],soluble
same,"findings in safety laboratory values, vital signs, or ECG parameters",[8]; 600 mg q.i.d.,no clinically significant findings
same,serious adverse events or deaths,[8]; 600 mg q.i.d.,no serious adverse events or deaths
same,safety and tolerability,[8]; 600 mg q.i.d.,no safety concerns were raised
same,safety and tolerability,"[8]; 600 mg q.i.d., listed as Camostat mesylate",safe and tolerated
same,QTcF change from baseline,[8]; all subjects,≤ 60 ms
same,QTcF interval,"[8]; any postbaseline visit, all subjects",≤ 480 ms
"N=C(N)Nc1ccc(C(=O)Oc2ccc(CC(=O)O)cc2)cc1 [GBPA, 4‐(4‐guanidinobenzoyloxy)phenylacetic acid]",pEC50,[9],6.75
same,exposure of GBPA compared with the fasted state,[10]; 1 h before a meal,no significant difference
same,"AUC4h against fasted, geometric mean ratio (95% confidence interval)","[10]; Cohort 1, Day 3, Fed","0.31 (0.23, 0.43)"
same,"Cmax against fasted, geometric mean ratio (95% confidence interval)","[10]; Cohort 1, Day 3, Fed","0.28 (0.18, 0.42)"
same,"AUC4h against fasted, geometric mean ratio (95% confidence interval)","[10]; Cohort 1, Day 9, Fed","0.30 (0.21, 0.43)"
same,"Cmax against fasted, geometric mean ratio (95% confidence interval)","[10]; Cohort 1, Day 9, Fed","0.27 (0.17, 0.42)"
same,"AUC4h against fasted, geometric mean ratio (95% confidence interval)",[10]; [12],"0.43 (0.29, 0.64)"
same,"Cmax against fasted, geometric mean ratio (95% confidence interval)",[10]; [12],"0.50 (0.31, 0.86)"
same,"AUC4h against fasted, geometric mean ratio (95% confidence interval)",[10]; [13],"0.53 (0.31, 0.91)"
same,"Cmax against fasted, geometric mean ratio (95% confidence interval)",[10]; [13],"0.57 (0.30, 1.08)"
same,"AUC4h against fasted, geometric mean ratio (95% confidence interval)",[10]; [14],"0.79 (0.46, 1.37)"
same,"Cmax against fasted, geometric mean ratio (95% confidence interval)",[10]; [14],"0.95 (0.51, 1.75)"
same,Cmax and AUC relative to values under fasted conditions,[10]; administered after a meal and at 30 min before a meal,not more than 50%
same,exposure of GBPA compared with the fasted state,[10]; after a meal and 30 min before a meal,significantly lower
same,AUC(0-t),[10]; [15],683 ng·h/mL
same,AUC(0-t),[10]; [16],206 ng·h/mL
same,AUC(0-t),[10]; [17],194 ng·h/mL
same,AUC(0-t),[10]; [18],227 ng·h/mL
same,AUC(0-t),[10]; [19],366 ng·h/mL
same,AUC(0-t),[10]; [20],556 ng·h/mL
same,Tmax,"[10]; Tmax, Cohort 1, Day 1, Fasted, median (range)",1 h
same,Tmax,"[10]; Tmax, Cohort 1, Day 3, Fed, median (range)",2 h
same,Tmax,"[10]; Tmax, Cohort 1, Day 9, Fed, median (range)",2 h
same,Tmax,"[10]; Tmax, Cohort 2, Day 1, 30 min before a meal, median (range)",1 h
same,Tmax,"[10]; Tmax, Cohort 2, Day 3, 1 h before a meal, median (range)",1 h
same,Tmax,"[10]; Tmax, Cohort 2, Day 9, 1 h before a meal, median (range)",1 h
same,half-life,"[10]; half-life, plasma GBPA elimination",< 2 h
same,Tmax,"[10]; median Tmax, fasted conditions, 30 min before a meal, and 1 h before a meal",1 h
same,Tmax,"[10]; median Tmax, fed conditions",2 h
same,half-life,"[10]; t1/2, Cohort 1, Day 1, Fasted, mean (SD), n = 6",1.58 h
same,half-life,"[10]; t1/2, Cohort 1, Day 3, Fed, mean, n = 2",1.33 h
same,half-life,"[10]; t1/2, Cohort 1, Day 9, Fed, mean (SD), n = 3",1.16 h
same,half-life,"[10]; t1/2, Cohort 2, Day 1, 30 min before a meal, mean (SD)",1.35 h
same,half-life,"[10]; t1/2, Cohort 2, Day 3, 1 h before a meal, mean (SD), n = 6",1.05 h
same,half-life,"[10]; t1/2, Cohort 2, Day 9, 1 h before a meal, mean (SD)",0.962 h
same,Cmax,[10]; [15],371 ng/mL
same,Cmax,[10]; [16],95.8 ng/mL
same,Cmax,[10]; [17],93.5 ng/mL
same,Cmax,[10]; [18],177 ng/mL
same,Cmax,[10]; [19],218 ng/mL
same,Cmax,[10]; [20],367 ng/mL
same,Food effect against fasted on KA,"[11]; 30 min before a meal, FIXED",1.0 FIXED
same,Food effect against fasted on KA,"[11]; 1 h before a meal, FIXED",1.0 FIXED
same,Food effect against fasted on KA,[11]; Fed,0.0807
same,Absorption rate constant (KA),[11]; PopPK fixed effect estimate,5.91 h⁻¹
same,Lag time,[11]; PopPK fixed effect estimate,0.319 h
same,IOV on FA,[11]; interoccasion variability,35.8 % CV
same,IOV on KA,[11]; interoccasion variability,105 % CV
same,Proportional residual error,[11]; intra-subject variability,0.39 % CV
same,Vd/F,"[11]; male, human, plasma, oral",904 L
same,clearance,"[11]; male, human, plasma, oral",11300 mL/min

# From PMC8239543 (Clinical and Translational Science, 2021)
